Results collected from several papers.
Protocols differ between the studies behind these lines.
Target: Misshapen-like kinase 1 (MINK1, Homo sapiens, UniProt Q8N4C8)

FC(F)(F)c1ccc2c(c1)nc(-c1cccnc1)n2C1CC1  remaining binding (cell-free assay, competition with immobilised ligand; 1 µM): 100%
O=C(c1ccc(Nc2ncc(Cl)c(-c3ccc(Cl)s3)n2)cc1)N1CCC(N2CCCC2)CC1  remaining binding (binding, competition with immobilised ligand; 1 µM): 17%
COc1cnc(Nc2cccc(S(N)(=O)=O)c2)nc1N1CCN(c2ccccc2)CC1  remaining binding (binding, competition with immobilised ligand; 1 µM): 76%
CC(C)(O)c1cncc(-c2nc3ccc(F)cc3n2C2CC2)c1  remaining binding (cell-free assay, competition with immobilised ligand; 1 µM): 100%
O=C(Nc1c[nH]nc1C(=O)NC1CCNCC1)c1cc(F)cc(F)c1  remaining binding (binding, competition with immobilised ligand; 1 µM): 93%
C[C@@H]1CCN(c2nccc(-c3cnn4ncccc34)n2)C1  remaining binding (binding; 1 µM): 74%
c1cncc(-c2cccc(Nc3nccc(NC4CCCCC4)n3)c2)c1  remaining binding (binding, competition with immobilised ligand; 10 µM): 4.8%
CN(CCCC(F)(F)F)c1nccc(-c2cnn3ncccc23)n1  remaining binding (binding; 1 µM): 100%
COc1ncc2cc3ccccc3nc2c1C#N  remaining binding (cell-free assay, competition with immobilised ligand; 5 µM): 99%
O=C(NCCCN1CCOCC1)c1ccc(Nc2nccc(-c3cc4ccccc4s3)n2)cc1  remaining binding (binding, competition with immobilised ligand; 1 µM): 46%
O=C(Nc1cnc(Oc2ccc(F)cc2)nc1)N1CCc2ncccc2[C@@H]1c1ccc(F)cc1  remaining binding (cell-free assay, competition with immobilised ligand; 1 µM): 100%
CN(C)c1nccc(-c2cnc3ncccn23)n1  remaining binding (binding; 1 µM): 82%
Cc1c[nH]c2nccc(Oc3c(F)cc(Nc4cc(Cl)nc(N)n4)cc3F)c12  remaining binding (cell-free assay, competition with immobilised ligand; 0.1 µM): 100%
CN(c1nccc(-c2cnn3ncccc23)n1)C1CC1  remaining binding (binding; 1 µM): 100%
C[C@H](c1cccc(C#N)c1)n1cc(Cl)cc(C(N)=O)c1=N  remaining binding (cell-free assay, competition with immobilised ligand; 1 µM): 88%
COc1ccnn2ncc(-c3ccnc(N(C)C)n3)c12  remaining binding (binding; 1 µM): 81%
Nc1ncc2c(n1)-c1c([nH]c3ccc(C#CC4CC4)cc13)CCCC2  remaining binding (binding, competition with immobilised ligand; 1 µM): 94%
FC(F)(F)Oc1cccc(-c2cnc3ccc(-c4ccncc4)nn23)c1  remaining binding (binding, competition with immobilised ligand; 5 µM): 7.2%
O=C(Nc1cccnn1)N1CC(C/C=C/c2cncc(Oc3ccc(C(F)(F)F)cn3)n2)C1  remaining binding (cell-free assay, competition with immobilised ligand; 1 µM): 100%
O=C(NCCCN1CCOCC1)c1ccc(Nc2ncc(Cl)c(-c3ccc(Cl)s3)n2)cc1  remaining binding (binding, competition with immobilised ligand; 1 µM): 20%
N[C@H]1CCN(c2nccc(-c3cnn4ncccc34)n2)C1  remaining binding (binding; 1 µM): 100%
N#Cc1ccc(Nc2ccc3[nH]c(=O)[nH]c3c2)c(Cl)c1  remaining binding (cell-free assay, competition with immobilised ligand; 1 µM): 91%
